SMILES strings stand for the structures.

Experiment [1] relates to Trypanosoma cruzi. As to the kind of experiment: Maximum inhibitory activity against Trypanosoma cruzi (amastigotes). It is filed as functional.
Experiment [2] has as its system Trypanosoma cruzi. Nature of the experiment: Inhibitory concentration against Trypanosoma cruzi (epimastigotes). It is filed as functional, organism-based. The method, boiled down:
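Epimastigote growth inhibition; IC50 values are the means of three experiments.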

Experiment [3] concerns Trypanosoma cruzi. Nature of the experiment: Inhibitory concentration against Trypanosoma cruzi (amastigotes). It is filed as functional, organism-based.
For experiment [4], the system named is Trypanosoma cruzi. Nature of the experiment: Maximum inhibitory activity against Trypanosoma cruzi (amastigotes).

One may read the Inhibition as how much of the control response was suppressed. Low values mean little suppression, high ones strong suppression. Usually IC50 stands for the concentration needed to halve the response being measured. Low readings indicate greater potency, high ones weaker potency. Turning to `CCC(P(=O)(O)O)P(=O)(O)O`, the Inhibition in the experiment on Trypanosoma cruzi [1] was 21%. In addition, the IC50 with Trypanosoma cruzi [2] and in the experiment with Trypanosoma cruzi [3] (Trypanosoma cruzi) was over 100 µM each time.
Take `CCCCC(P(=O)(OCC)OCC)P(=O)(OCC)OCC`: the results for the IC50 in the experiment on Trypanosoma cruzi [2] and with Trypanosoma cruzi [3] (Trypanosoma cruzi) were over 70 µM and over 50 µM, respectively.
Compound `CCCCCC(P(=O)(O)O)P(=O)(O)O` had an IC50 with Trypanosoma cruzi [2] of over 70 µM.
`CCCCCCCC(P(=O)(O)O)P(=O)(O)O` displayed an Inhibition with Trypanosoma cruzi [1] of 49%. Further, the IC50 in the experiment on Trypanosoma cruzi [2] and in the experiment on Trypanosoma cruzi [3] (Trypanosoma cruzi) was over 70 µM in each case.
Take `CCCCCCC(O)(P(=O)(O)O)P(=O)(O)O`: the IC50 with Trypanosoma cruzi [3] is 18.1 µM.
Turning to `CCCCC(P(=O)(O)O)P(=O)(O)O`, the IC50 in the experiment with Trypanosoma cruzi [2] and with Trypanosoma cruzi [3] (Trypanosoma cruzi) was over 70 µM throughout.
On to `CCCCCCCC(O)(P(=O)(O)O)P(=O)(O)O`, for which the IC50 in the experiment with Trypanosoma cruzi [2] and in the experiment on Trypanosoma cruzi [3] (Trypanosoma cruzi) was over 70 µM each time. Further, the Inhibition in the experiment with Trypanosoma cruzi [4] is recorded as 41%.
`CCCC(P(=O)(O)O)P(=O)(O)O` gave an Inhibition in the experiment with Trypanosoma cruzi [1] of 28%. The 50% inhibitory concentration (IC50) was over 100 µM with Trypanosoma cruzi [2] and over 90 µM in the experiment with Trypanosoma cruzi [3] (Trypanosoma cruzi).
On to `CCCCCCCCC(P(=O)(OCC)OCC)P(=O)(OCC)OCC`, for which the concentration for half-maximal inhibition (IC50) in the experiment with Trypanosoma cruzi [2] and with Trypanosoma cruzi [3] (Trypanosoma cruzi) was over 50 µM in each case.
In the case of `CCCC(O)(P(=O)(O)O)P(=O)(O)O`, the concentration for half-maximal inhibition (IC50) with Trypanosoma cruzi [2] was over 70 µM.
`CCCC(P(=O)(OCC)OCC)P(=O)(OCC)OCC` came in with an Inhibition with Trypanosoma cruzi [1] of 27%. The IC50 in the experiment with Trypanosoma cruzi [2] and with Trypanosoma cruzi [3] (Trypanosoma cruzi) was over 70 µM throughout.
On to `CCCCCCCCCCCCCC(O)(P(=O)(O)O)P(=O)(O)O`, for which the Inhibition with Trypanosoma cruzi [1] stood at 10%. Besides, the IC50 with Trypanosoma cruzi [3] (Trypanosoma cruzi) was over 70 µM.
`CCCCCCCCCC(O)(P(=O)(O)O)P(=O)(O)O`: the IC50 with Trypanosoma cruzi [2] is over 70 µM.
In turn, `CCCCCCC(P(=O)(O)O)P(=O)(O)O` registered an Inhibition in the experiment on Trypanosoma cruzi [1] of 47%. In addition, the half-maximal inhibitory concentration (IC50) with Trypanosoma cruzi [2] and in the experiment with Trypanosoma cruzi [3] (Trypanosoma cruzi) was over 70 µM throughout.
In the case of `CCCCCCCCC(P(=O)(O)O)P(=O)(O)O`, in the experiment with Trypanosoma cruzi [2], the IC50 is over 70 µM.
On the same count and under the same terms, for `CCCCCCCCC(O)(P(=O)(O)O)P(=O)(O)O` the value was over 70 µM.
Still for that read-out and setting: for `CCCCCCCC(P(=O)(OCC)OCC)P(=O)(OCC)OCC` the value was over 50 µM.
On to `CCCCCC(O)(P(=O)(O)O)P(=O)(O)O`, for which the IC50 in the experiment on Trypanosoma cruzi [2] and in the experiment on Trypanosoma cruzi [3] (Trypanosoma cruzi) was over 70 µM each time. The compound also had an Inhibition with Trypanosoma cruzi [4] of 34%.
In the experiment on Trypanosoma cruzi [3] (Trypanosoma cruzi), `CCOP(=O)(OCC)C(CC)P(=O)(OCC)OCC` yielded an IC50 of over 70 µM.
With `CCCCCCCCCC(P(=O)(OCC)OCC)P(=O)(OCC)OCC`, the IC50 with Trypanosoma cruzi [2] is over 50 µM.
Same read-out and setting: for `CCCCCCC(P(=O)(OCC)OCC)P(=O)(OCC)OCC` the value was over 50 µM; for `CCCCCCCCCC(P(=O)(O)O)P(=O)(O)O`, over 70 µM.
On the same count and under the same terms, for `CCCCCC(P(=O)(OCC)OCC)P(=O)(OCC)OCC` the value was over 50 µM.
